Source: ChEMBL document CHEMBL4049389, “Design, synthesis and biological evaluation of aminobenzyloxyarylamide derivatives as selective κ opioid receptor antagonists” (Eur J Med Chem, 2017)
Active and inactive are the calls of the source. The rule behind the calls is not given here.

How the values were obtained:
Mu-type opioid receptor [1] = molecular target: T1, Mu-type opioid receptor (Homo sapiens, UniProt P35372); test: Displacement of [3H]DAMGO from recombinant human mu-opioid receptor expressed in CHO cell membranes after 60 mins by liquid scintillation counting method
Mu-type opioid receptor [2] = molecular target: T1, Mu-type opioid receptor; test: Antagonist activity at recombinant human mu-opioid receptor expressed in CHO cell membranes assessed as inhibition of DAMGO-induced [35S]GTPgammaS binding after 4 hrs by microbeta scintillation counting method; format: functional
Outline: (§1)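 Membranes from CHO cells (κ, μ) or HEK293 cells (δ) expressing human opioid receptors. Assay buffer was 20 mM HEPES pH 7.4, 5 mM MgCl2, 100 mM NaCl, 1 mM EDTA, 1 mM DTT with GDP. GTP-γ-35S was 0.5 nM final. Agonist at ~80% max stimulation: U69,593 300 nM (κ), DAMGO (μ), DPDPE 30 nM (δ). Read by WGA SPA, 11-point curves, four-parameter fit; mean ± SEM of ≥3 experiments.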

[3] = molecular target: T2, Delta-type opioid receptor (Homo sapiens, UniProt P41143); test: Antagonist activity at recombinant human delta-opioid receptor expressed in HEK293 cell membranes assessed as inhibition of DPDPE-induced [35S]GTPgammaS binding after 2 hrs by microbeta scintillation counting method; format: functional; outline: as §1
[4] = molecular target: T3, Kappa-type opioid receptor (Homo sapiens, UniProt P41145); test: Displacement of [3H]U69593 from recombinant human kappa-opioid receptor expressed in CHO cell membranes at 1 X 10^-5 M after 60 mins by liquid scintillation counting method relative to control
Outline: (§2)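 Single-concentration radioligand displacement in membranes from CHO (κ, μ) or HEK293 (δ) cells expressing human receptors. Radioligands were [3H]-U69,593, [3H]-DAMGO and [3H]-DPDPE, incubated in Tris-HCl at 25 °C for 60 min, filtered and counted by scintillation. Read-out was percent inhibition of specific binding; assays were done in duplicate.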

Mu-type opioid receptor [5] = molecular target: T1, Mu-type opioid receptor; test: Displacement of [3H]DAMGO from recombinant human mu-opioid receptor expressed in CHO cell membranes at 1 X 10^-6 M after 60 mins by liquid scintillation counting method relative to control; outline: as §2
Mus musculus [6] = test: Anxiolytic activity in ICR mouse assessed as increase in time spent on open arms at 30 mg/kg, ip administered 30 mins prior to test measured for 5 mins by elevated plus maze test; format: functional, organism-based
Outline: (§3)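 Male ICR mice (18–22 g), 10 per group, adapted ≥1 h. Dosed i.p. with saline vehicle 30 min pretest. Maze elevated 50 cm; each mouse started on the central platform facing an open arm. Entries and time in open and closed arms were video-tracked over 5 min, expressed as OE/(CE+OE) and OT/(OT+CT); mean ± SEM.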

[7] = molecular target: T3, Kappa-type opioid receptor; test: Displacement of [3H]U69593 from recombinant human kappa-opioid receptor expressed in CHO cell membranes at 1 X 10^-6 M after 60 mins by liquid scintillation counting method relative to control; outline: as §2
Homo sapiens [8] = species on record: Homo sapiens; test: Selectivity ratio of IC50 for antagonist activity at recombinant human mu-opioid receptor expressed in CHO cell membranes assessed as inhibition of DAMGO-induced [35S]GTPgammaS binding to IC50 for antagonist activity at recombinant human kappa-opioid receptor expressed in CHO cell membranes assessed as inhibition of U69593-induced [35S]GTPgammaS binding; outline: as §1
[9] = molecular target: T2, Delta-type opioid receptor; test: Displacement of [3H]DPDPE from recombinant human delta-opioid receptor expressed in HEK293 cell membranes at 1 X 10^-6 M after 60 mins by liquid scintillation counting method relative to control; outline: as §2
Homo sapiens [10] = species on record: Homo sapiens; test: Selectivity ratio of Ki for displacement of [3H]DAMGO from recombinant human mu-opioid receptor expressed in CHO cell membranes to Ki for displacement of [3H]U69593 from recombinant human kappa-opioid receptor expressed in CHO cell membranes
[11] = molecular target: T2, Delta-type opioid receptor; test: Displacement of [3H]DPDPE from recombinant human delta-opioid receptor expressed in HEK293 cell membranes at 1 X 10^-5 M after 60 mins by liquid scintillation counting method relative to control; outline: as §2
Mus musculus [12] = test: Anxiolytic activity in ICR mouse assessed as increase in number of open arm entries at 30 mg/kg, ip administered 30 mins prior to test measured for 5 mins by elevated plus maze test; format: functional, organism-based; outline: as §3
[13] = molecular target: T2, Delta-type opioid receptor; test: Displacement of [3H]DPDPE from recombinant human delta-opioid receptor expressed in HEK293 cell membranes after 60 mins by liquid scintillation counting method
Homo sapiens [14] = species on record: Homo sapiens; test: Selectivity ratio of IC50 for antagonist activity at recombinant human delta-opioid receptor expressed in HEK293 cell membranes assessed as inhibition of DPDPE-induced [35S]GTPgammaS binding to IC50 for antagonist activity at recombinant human kappa-opioid receptor expressed in CHO cell membranes assessed as inhibition of U69593-induced [35S]GTPgammaS binding; outline: as §1
[15] = molecular target: T3, Kappa-type opioid receptor; test: Antagonist activity at recombinant human kappa-opioid receptor expressed in CHO cell membranes assessed as inhibition of U69593-induced [35S]GTPgammaS binding after 4 hrs by microbeta scintillation counting method; format: functional; outline: as §1
Homo sapiens [16] = species on record: Homo sapiens; test: Selectivity ratio of Ki for displacement of [3H]DPDPE from recombinant human delta-opioid receptor expressed in HEK293 cell membranes to Ki for displacement of [3H]U69593 from recombinant human kappa-opioid receptor expressed in CHO cell membranes
Mus musculus [17] = test: Antidepressant-like activity in ICR mouse assessed as decrease in immobility time at 30 mg/kg, ip administered 30 mins prior to test measured for last 4 mins of 6 mins observation by forced swim test; format: functional, organism-based
Outline: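 Male ICR mice (20–25 g), 10 per group, adapted ≥15 min before testing. Dosed i.p. with saline vehicle 30 min pretest. Each mouse was placed in a cylinder 10 cm wide with water 6 cm deep at 25 °C for 6 min. Immobility was scored over the last 4 min; mean ± SEM.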

Mu-type opioid receptor [18] = molecular target: T1, Mu-type opioid receptor; test: Displacement of [3H]DAMGO from recombinant human mu-opioid receptor expressed in CHO cell membranes at 1 X 10^-5 M after 60 mins by liquid scintillation counting method relative to control; outline: as §2
[19] = molecular target: T3, Kappa-type opioid receptor; test: Displacement of [3H]U69593 from recombinant human kappa-opioid receptor expressed in CHO cell membranes after 60 mins by liquid scintillation counting method
[20] = Half life in rat at 1 or 10 mg/kg, iv or po by LC-MS/MS analysis; format: ADME, organism-based; conditions: in vivo
[21] = Oral bioavailability in rat at 10 mg/kg by LC-MS/MS analysis; format: ADME, organism-based; conditions: in vivo
[22] = Tmax in rat at 1 or 10 mg/kg, iv or po by LC-MS/MS analysis; format: ADME, organism-based; conditions: in vivo

T3 sequence (P41145 whole entry): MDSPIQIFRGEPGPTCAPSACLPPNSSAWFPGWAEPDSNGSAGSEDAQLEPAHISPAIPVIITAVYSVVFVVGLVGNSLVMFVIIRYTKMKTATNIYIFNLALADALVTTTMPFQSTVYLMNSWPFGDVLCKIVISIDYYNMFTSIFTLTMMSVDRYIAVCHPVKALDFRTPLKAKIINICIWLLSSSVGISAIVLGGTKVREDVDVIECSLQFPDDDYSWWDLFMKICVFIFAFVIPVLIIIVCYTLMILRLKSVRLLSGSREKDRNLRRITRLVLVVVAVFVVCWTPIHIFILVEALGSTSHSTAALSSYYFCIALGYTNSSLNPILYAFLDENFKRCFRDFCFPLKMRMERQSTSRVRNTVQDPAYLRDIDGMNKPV
T1 sequence (P35372 whole entry): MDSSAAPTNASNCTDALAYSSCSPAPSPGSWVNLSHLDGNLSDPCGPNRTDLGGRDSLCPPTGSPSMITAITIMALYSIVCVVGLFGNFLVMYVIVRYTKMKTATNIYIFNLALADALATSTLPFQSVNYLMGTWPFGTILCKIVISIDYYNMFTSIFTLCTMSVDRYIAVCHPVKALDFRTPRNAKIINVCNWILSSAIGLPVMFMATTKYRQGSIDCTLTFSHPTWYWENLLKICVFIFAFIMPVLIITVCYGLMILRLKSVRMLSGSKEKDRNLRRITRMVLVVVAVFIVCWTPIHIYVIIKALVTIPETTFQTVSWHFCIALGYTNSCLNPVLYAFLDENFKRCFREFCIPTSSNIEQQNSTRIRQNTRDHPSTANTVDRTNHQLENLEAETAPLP
T2 sequence (P41143 whole entry): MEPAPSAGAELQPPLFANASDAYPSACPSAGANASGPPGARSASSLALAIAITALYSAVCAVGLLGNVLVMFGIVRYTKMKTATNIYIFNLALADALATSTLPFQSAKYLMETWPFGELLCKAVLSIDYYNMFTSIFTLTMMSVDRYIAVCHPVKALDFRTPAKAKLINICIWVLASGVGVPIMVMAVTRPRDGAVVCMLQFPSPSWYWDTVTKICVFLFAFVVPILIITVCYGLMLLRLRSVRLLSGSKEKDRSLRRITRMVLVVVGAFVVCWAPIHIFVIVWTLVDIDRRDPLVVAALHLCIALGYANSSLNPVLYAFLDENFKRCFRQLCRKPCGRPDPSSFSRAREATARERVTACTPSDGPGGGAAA

Structure (SMILES)	Ki (Mu-type opioid receptor [1]) [µM]	inhibition [4] [%]	inhibition (Mu-type opioid receptor [5]) [%]	inhibition [7] [%]	inhibition [9] [%]	inhibition [11] [%]	Ki [13] [µM]	inhibition (Mu-type opioid receptor [18]) [%]	Ki [19] [µM]	Ratio Ki (Homo sapiens [10])	Ratio Ki (Homo sapiens [16])	other results
Cc1cc(C)cc([C@@H]2CCCN2Cc2ccc(Oc3ccc(C(N)=O)cc3F)cc2)c1 [ATICAPRANT]												half-life [20]: 2 to 4 h; bioavailability [21]: 25%; Tmax [22]: 1 to 2 h
Cc1cccc(C2CCCN2Cc2ccc(Oc3ccc(C(N)=O)c4ccccc34)cc2)c1 (stereo unspecified)	> 10	86.9	0	39.9	0	0	> 10	16.3	1.74	> 5.8	> 5.8	Activity (Mus musculus [6]): Active; Activity (Mus musculus [12]): Active; Activity (Mus musculus [17]): Active
NC(=O)c1ccc(Oc2ccc(CN3CCCC3c3ccc(F)cc3)cc2)c2ccccc12 (stereo unspecified)		39	0	13.8	0	0		0				
NC(=O)c1ccc(Oc2ccc(CN3CCCC3c3cccc(Cl)c3)cc2)c2ccccc12 (stereo unspecified)		64.1	0	31.4	0	0		0				
COc1ccc(C2CCCN2Cc2ccc(Oc3ccc(C(N)=O)c4ccccc34)cc2)cc1 (stereo unspecified)	> 10	80.5	0	46.5	0	9	> 10	15	4.6	> 2.2	> 2.2	
NC(=O)c1ccc(Oc2ccc(CN3CCCC3c3cccnc3)cc2)c2ccccc12 (stereo unspecified)		12	11.3	5.1	0	0		52.2				
NC(=O)c1ccc(Oc2ccc(CN3CCCC3c3cccc(F)c3)cc2)c2ccccc12 (stereo unspecified)		57.9	0	27.7	2.3	4		0				
Cc1ccccc1C1CCCN1Cc1ccc(Oc2ccc(C(N)=O)c3ccccc23)cc1 (stereo unspecified)		34	0	13.9	0	2.9		0				

Continued, in another order:

Ki (Mu-type opioid receptor [1]) [µM]	inhibition [4] [%]	inhibition (Mu-type opioid receptor [5]) [%]	inhibition [7] [%]	inhibition [9] [%]	inhibition [11] [%]	Ki [13] [µM]	inhibition (Mu-type opioid receptor [18]) [%]	Ki [19] [µM]	Structure (SMILES)	Ratio Ki (Homo sapiens [10])	Ratio Ki (Homo sapiens [16])	other results
0.0909	100	56.1	97	45.5	87.2	0.0915	93.6	0.0119	Cc1cc(C)cc(C2CCCN2Cc2ccc(Oc3ccc(C(N)=O)cc3F)cc2)c1 (racemic)	7.6	7.6	IC50 (Mu-type opioid receptor [2]): 0.0226 µM; IC50 [3]: 0.0955 µM; Activity (Mus musculus [6]): Active; Ratio IC50 (Homo sapiens [8]): 3.4; Activity (Mus musculus [12]): Active; Ratio IC50 (Homo sapiens [14]): 14.3; IC50 [15]: 0.00668 µM; Activity (Mus musculus [17]): Active
0.22	100	51.4	98.5	54.1	92.4	0.191	94.2	0.0157	Cc1cc(C)cc(C2CCCN2Cc2ccc(Oc3ccc(C(N)=O)cc3F)c(Cl)c2)c1 (stereo unspecified)	14	12.2	IC50 (Mu-type opioid receptor [2]): 0.144 µM; IC50 [3]: 0.0158 µM; Activity (Mus musculus [6]): Active; Ratio IC50 (Homo sapiens [8]): 15.5; Activity (Mus musculus [12]): Active; Ratio IC50 (Homo sapiens [14]): 1.7; IC50 [15]: 0.00932 µM; Activity (Mus musculus [17]): Active
	23.7	0	12.2	0	0		0		Cc1cc(C)cc(C2CCCN2Cc2ccc(Oc3ccc(C(N)=O)c4ccccc34)cc2)c1 (stereo unspecified)			
0.0323	100	78.8	99.3	36.5	87.5	0.489	99.1	0.0376	Cc1cc(C)cc(C2CCCN2Cc2ccc(Oc3ccc(C(N)=O)cc3)c(Cl)c2)c1 (stereo unspecified)	0.85	13	
0.0628	100	71	98.8	45.5	97.1	0.267	95.3	0.0294	Cc1cc(C)cc(C2CCCN2Cc2ccc(Oc3ccc(C(N)=O)cc3)c(F)c2)c1 (stereo unspecified)	2.13	9	Activity (Mus musculus [17]): Active
0.0279	98.7	73.4	95.8	37.4	89.2	0.429	96.8	0.0427	Cc1cc(C)cc(C2CCCN2Cc2ccc(Oc3ccc(C(N)=O)cc3F)c(F)c2)c1 (stereo unspecified)	0.65	10.1	
